Key:
[1] = biological target: T1, Cannabinoid receptor 2 (Homo sapiens, UniProt P34972); test: Displacement of [3H]-CP55940 from human CB2 receptor expressed in CHO cells preincubated for 1 hr followed by radioligand addition measured after 1 hr by liquid scintillation counting analysis; assay type: cell-based
Summary of the method: (§1)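 CHO cells stably expressing human CB1 or CB2 grown 24 h at 2.0 × 10^5 cells/mL in DMEM/F12 with 10% FBS. They were preincubated 1 h with serial dilutions (top 5.0 μM for CB1, 10 μM for CB2; DMSO <0.1% final), then given 1 h 10 nM [3H]-Win 55,212-2 (CB1) or 2 nM [3H]-CP 55,940 (CB2). Cells were washed, NaOH-lysed and scintillation-counted. Uptake normalized to no-compound wells; sigmoid fit; mean ± SE, n = 6.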

[2] = biological target: T2, Cannabinoid receptor 1 (Homo sapiens, UniProt P21554); test: Displacement of [3H]-Win55212-2 from human CB1 receptor expressed in CHO cells preincubated for 1 hr followed by radioligand addition measured after 1 hr by liquid scintillation counting analysis; assay type: cell-based; summary of the method: as §1
T2 sequence (P21554 whole entry): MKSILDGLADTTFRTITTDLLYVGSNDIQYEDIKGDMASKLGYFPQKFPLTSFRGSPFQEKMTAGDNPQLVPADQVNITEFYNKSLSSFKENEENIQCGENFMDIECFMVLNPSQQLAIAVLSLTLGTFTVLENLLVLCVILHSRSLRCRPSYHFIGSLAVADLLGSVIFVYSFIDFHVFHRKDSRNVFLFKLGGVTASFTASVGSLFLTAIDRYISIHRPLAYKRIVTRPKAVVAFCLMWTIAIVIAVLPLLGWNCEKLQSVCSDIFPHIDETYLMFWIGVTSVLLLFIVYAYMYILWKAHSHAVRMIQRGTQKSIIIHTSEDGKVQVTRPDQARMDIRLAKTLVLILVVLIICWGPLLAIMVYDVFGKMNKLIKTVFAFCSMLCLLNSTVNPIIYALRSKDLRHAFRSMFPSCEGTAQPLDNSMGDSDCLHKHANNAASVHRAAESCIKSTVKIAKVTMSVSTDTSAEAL

[3] = species on record: Homo sapiens; test: Selectivity ratio of IC50 for human CB1 receptor to IC50 for human CB2 receptor
[4] = biological target: T1, Cannabinoid receptor 2; test: Inhibition of human CB2 receptor internalization expressed in CHO cells assessed as inhibition of [3H]-CP55940 uptake preincubated for 1 hr followed by radioligand addition measured after 1 hr by liquid scintillation counting analysis relative to control; assay type: cell-based; design: concentration or dose not given beside the values; conditions: concentration not given here; summary of the method: as §1
[5] = biological target: T2, Cannabinoid receptor 1; test: Inhibition of human CB1 receptor internalization expressed in CHO cells assessed as inhibition of [3H]-Win55212-2 uptake preincubated for 1 hr followed by radioligand addition measured after 1 hr by liquid scintillation counting analysis relative to control; assay type: cell-based; design: concentration or dose not given beside the values; conditions: concentration not given here; summary of the method: as §1
[6] = biological target: T1, Cannabinoid receptor 2; test: Agonist activity at CB2 receptor (unknown origin) at 10 uM after 90 to 180 mins by beta-arrestin assay relative to control
[7] = biological target: T3, Follicle-stimulating hormone receptor (Homo sapiens) (UniProt P23945); test: Antagonist activity at FSHR (unknown origin) at 10 uM after 3 to 5 hrs by beta-arrestin assay relative to control
T3 sequence (whole entry): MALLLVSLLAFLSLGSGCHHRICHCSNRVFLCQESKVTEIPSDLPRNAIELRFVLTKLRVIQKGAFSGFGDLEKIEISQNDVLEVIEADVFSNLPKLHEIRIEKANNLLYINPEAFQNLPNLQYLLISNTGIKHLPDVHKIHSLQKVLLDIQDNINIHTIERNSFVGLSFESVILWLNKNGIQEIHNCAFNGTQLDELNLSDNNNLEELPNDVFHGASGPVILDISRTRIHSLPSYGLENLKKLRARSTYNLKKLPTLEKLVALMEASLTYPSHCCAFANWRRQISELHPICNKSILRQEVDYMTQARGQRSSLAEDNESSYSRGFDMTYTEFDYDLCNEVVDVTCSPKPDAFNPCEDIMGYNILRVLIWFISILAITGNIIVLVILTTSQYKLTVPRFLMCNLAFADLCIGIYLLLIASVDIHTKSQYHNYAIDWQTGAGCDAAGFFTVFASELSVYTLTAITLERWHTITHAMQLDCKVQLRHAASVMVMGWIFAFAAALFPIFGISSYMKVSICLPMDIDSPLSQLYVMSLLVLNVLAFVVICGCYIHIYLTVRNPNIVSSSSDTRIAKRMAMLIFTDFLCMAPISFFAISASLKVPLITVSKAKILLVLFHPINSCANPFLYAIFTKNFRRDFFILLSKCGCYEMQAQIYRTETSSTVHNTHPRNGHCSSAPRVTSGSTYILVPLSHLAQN

[8] = biological target: T2, Cannabinoid receptor 1; test: Antagonist activity at CB1 receptor (unknown origin) at 10 uM after 3 to 5 hrs by beta-arrestin assay relative to control
[9] = biological target: T4, Prolactin-releasing peptide receptor (Homo sapiens) (UniProt P49683); test: Antagonist activity at PRLHR (unknown origin) at 10 uM after 3 to 5 hrs by beta-arrestin assay relative to control
T4 sequence (whole entry): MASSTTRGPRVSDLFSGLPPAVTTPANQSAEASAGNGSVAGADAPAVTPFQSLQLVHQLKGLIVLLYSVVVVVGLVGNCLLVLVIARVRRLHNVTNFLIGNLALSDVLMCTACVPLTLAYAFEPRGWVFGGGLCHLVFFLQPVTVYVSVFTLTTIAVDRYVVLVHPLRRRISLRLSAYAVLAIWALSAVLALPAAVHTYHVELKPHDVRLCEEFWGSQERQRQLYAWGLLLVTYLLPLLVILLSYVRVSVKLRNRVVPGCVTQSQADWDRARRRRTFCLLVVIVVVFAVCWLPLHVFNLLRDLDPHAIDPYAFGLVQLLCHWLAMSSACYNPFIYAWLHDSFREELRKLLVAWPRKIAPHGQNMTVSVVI

[10] = biological target: T1, Cannabinoid receptor 2; test: Antagonist activity at CB2 receptor (unknown origin) at 10 uM after 3 to 5 hrs by beta-arrestin assay relative to control
[11] = biological target: Prostaglandin E2 receptor EP2 subtype (Homo sapiens) (UniProt P43116); test: Agonist activity at PTGER2 (unknown origin) at 10 uM after 90 to 180 mins by beta-arrestin assay relative to control
Prostaglandin E2 receptor EP2 subtype (Homo sapiens), sequence (P43116 whole entry): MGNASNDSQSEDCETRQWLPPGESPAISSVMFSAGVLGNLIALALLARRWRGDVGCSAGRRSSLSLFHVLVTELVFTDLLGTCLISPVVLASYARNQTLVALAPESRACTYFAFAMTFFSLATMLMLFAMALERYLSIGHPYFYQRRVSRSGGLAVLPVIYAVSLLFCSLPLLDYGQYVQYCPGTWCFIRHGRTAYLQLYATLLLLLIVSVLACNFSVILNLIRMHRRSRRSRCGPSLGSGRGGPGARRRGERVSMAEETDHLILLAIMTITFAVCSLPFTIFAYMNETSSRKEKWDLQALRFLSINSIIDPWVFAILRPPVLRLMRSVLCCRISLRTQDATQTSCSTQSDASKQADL

[12] = biological target: T5, Relaxin-3 receptor 1 (Homo sapiens) (UniProt Q9NSD7); test: Agonist activity at RXFP3 (unknown origin) at 10 uM after 90 to 180 mins by beta-arrestin assay relative to control
T5 sequence (whole entry): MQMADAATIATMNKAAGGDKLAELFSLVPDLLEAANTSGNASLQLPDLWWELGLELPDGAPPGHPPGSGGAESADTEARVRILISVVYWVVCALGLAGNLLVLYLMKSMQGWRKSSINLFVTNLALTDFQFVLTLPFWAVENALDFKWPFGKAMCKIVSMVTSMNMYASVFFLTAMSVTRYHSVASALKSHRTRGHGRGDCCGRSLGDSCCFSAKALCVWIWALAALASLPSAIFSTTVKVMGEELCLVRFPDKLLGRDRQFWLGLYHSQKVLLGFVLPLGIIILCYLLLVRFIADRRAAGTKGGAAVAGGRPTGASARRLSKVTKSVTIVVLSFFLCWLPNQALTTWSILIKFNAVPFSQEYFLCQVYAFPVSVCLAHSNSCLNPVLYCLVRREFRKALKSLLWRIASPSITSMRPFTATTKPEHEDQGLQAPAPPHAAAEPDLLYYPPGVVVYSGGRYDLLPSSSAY

[13] = biological target: Histamine H4 receptor (Homo sapiens) (UniProt Q9H3N8); test: Agonist activity at HRH4 (unknown origin) at 10 uM after 90 to 180 mins by beta-arrestin assay relative to control
Histamine H4 receptor (Homo sapiens), sequence (Q9H3N8 whole entry): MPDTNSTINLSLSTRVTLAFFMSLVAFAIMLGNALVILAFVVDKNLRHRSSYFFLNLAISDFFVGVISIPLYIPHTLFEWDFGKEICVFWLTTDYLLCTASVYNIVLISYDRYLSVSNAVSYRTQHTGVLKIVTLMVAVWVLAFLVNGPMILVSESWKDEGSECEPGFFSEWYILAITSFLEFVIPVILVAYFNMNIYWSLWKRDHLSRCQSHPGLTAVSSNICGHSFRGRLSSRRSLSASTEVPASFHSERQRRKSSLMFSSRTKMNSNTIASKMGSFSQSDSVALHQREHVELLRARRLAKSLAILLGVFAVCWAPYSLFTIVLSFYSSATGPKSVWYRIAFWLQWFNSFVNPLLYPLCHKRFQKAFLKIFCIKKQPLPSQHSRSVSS

[14] = biological target: T6, G-protein coupled receptor 151 (Homo sapiens) (UniProt Q8TDV0); test: Agonist activity at GPR151 (unknown origin) expressed in CHO-K1 cells at 10 uM after 90 to 180 mins by beta-arrestin assay relative to control; assay type: cell-based
T6 sequence (whole entry): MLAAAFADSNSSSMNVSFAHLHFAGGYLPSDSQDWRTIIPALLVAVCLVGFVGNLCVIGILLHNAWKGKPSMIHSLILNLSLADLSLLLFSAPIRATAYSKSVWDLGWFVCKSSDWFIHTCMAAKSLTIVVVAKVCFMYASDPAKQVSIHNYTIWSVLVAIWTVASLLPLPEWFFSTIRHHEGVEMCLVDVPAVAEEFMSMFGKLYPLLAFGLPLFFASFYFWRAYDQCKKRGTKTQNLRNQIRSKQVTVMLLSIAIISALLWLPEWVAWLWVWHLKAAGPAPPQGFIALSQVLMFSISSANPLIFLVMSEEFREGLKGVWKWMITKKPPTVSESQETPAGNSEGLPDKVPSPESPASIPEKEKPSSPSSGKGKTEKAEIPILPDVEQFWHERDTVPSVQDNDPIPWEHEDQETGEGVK

[15] = biological target: T7, Probable G-protein coupled receptor 132 (Homo sapiens) (UniProt Q9UNW8); test: Agonist activity at GPR132 (unknown origin) expressed in CHO-K1 cells at 10 uM after 90 to 180 mins by beta-arrestin assay relative to control; assay type: cell-based
T7 sequence (whole entry): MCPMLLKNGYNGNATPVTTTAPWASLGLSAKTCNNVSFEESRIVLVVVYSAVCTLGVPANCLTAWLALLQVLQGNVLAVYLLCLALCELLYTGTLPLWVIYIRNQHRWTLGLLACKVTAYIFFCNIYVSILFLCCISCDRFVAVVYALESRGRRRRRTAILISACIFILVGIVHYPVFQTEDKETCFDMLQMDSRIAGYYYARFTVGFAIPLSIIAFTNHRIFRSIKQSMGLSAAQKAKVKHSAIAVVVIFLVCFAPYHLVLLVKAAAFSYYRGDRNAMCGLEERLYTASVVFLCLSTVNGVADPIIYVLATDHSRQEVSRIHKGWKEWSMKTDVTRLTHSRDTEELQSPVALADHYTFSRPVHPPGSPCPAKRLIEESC

[16] = biological target: G-protein coupled receptor 55 (Homo sapiens) (UniProt Q9Y2T6); test: Agonist activity at GPR55 (unknown origin) expressed in CHO-K1 cells at 10 uM after 90 to 180 mins by beta-arrestin assay relative to control; assay type: cell-based
G-protein coupled receptor 55 (Homo sapiens), sequence (Q9Y2T6 whole entry): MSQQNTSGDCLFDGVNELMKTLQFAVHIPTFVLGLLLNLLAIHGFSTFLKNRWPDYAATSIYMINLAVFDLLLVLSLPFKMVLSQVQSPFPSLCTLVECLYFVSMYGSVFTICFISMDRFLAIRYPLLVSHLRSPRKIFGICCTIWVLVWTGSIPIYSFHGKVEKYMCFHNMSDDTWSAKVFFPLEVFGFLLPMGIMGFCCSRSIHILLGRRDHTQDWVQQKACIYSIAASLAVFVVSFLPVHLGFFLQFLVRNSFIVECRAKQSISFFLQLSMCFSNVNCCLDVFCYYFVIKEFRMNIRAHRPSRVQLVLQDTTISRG

[17] = biological target: T3, Follicle-stimulating hormone receptor (Homo sapiens); test: Agonist activity at FSHR (unknown origin) at 10 uM after 90 to 180 mins by beta-arrestin assay relative to control
[18] = biological target: T4, Prolactin-releasing peptide receptor (Homo sapiens); test: Agonist activity at PRLHR (unknown origin) at 10 uM after 90 to 180 mins by beta-arrestin assay relative to control
[19] = biological target: T2, Cannabinoid receptor 1; test: Agonist activity at CB1 receptor (unknown origin) at 10 uM after 90 to 180 mins by beta-arrestin assay relative to control
[20] = biological target: T1, Cannabinoid receptor 2; test: Agonist activity at CB2 receptor (unknown origin) after 90 to 180 mins by beta-arrestin assay

T1 sequence (P34972 whole entry): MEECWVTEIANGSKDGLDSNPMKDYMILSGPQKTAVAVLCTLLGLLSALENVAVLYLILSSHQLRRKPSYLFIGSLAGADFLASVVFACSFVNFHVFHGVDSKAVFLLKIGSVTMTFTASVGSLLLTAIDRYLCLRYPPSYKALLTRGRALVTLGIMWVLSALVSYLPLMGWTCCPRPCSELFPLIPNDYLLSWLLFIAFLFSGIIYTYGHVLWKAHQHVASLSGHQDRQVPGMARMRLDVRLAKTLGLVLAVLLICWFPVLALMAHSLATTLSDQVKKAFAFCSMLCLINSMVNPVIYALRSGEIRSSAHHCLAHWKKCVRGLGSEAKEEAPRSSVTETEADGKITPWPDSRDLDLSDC

SMILES	IC50 [1] [nM]	IC50 [2] [nM]	Ratio IC50 [3]	inhibition [4] [%]	inhibition [5] [%]	further results
C/C=C/C=C/C=C\CC/C=C/C(=O)NCC(C)(C)O	59	7400				
CC/C=C/C/C=C\CC/C=C/C=C/C(=O)NCC(C)(C)O	9100	2400	0.26	62	45	
C/C=C/C=C/C=C/CC/C=C/C(=O)NCC(C)(C)O	131	9				
C/C=C/C=C/C=C\CC/C=C/C(=O)NCC(C)(O)CO (centres undefined)	168	41	0.24	65	76	
CCCCCCCCC/C=C/C=C/C(=O)NCC(C)(C)O [TETRAHYDROBUNGEANOOL]	2	4600	2560	73	30	
C/C=C/C=C/C=C/CC/C=C/C=C/C(=O)NCC(C)(C)O	224	1390	6.2	34	39	
C/C=C/C=C/C=C/CC/C=C/C=C/C(=O)NCC(C)C	664	100	0.15	57	37	% activity [6]: 64%; inhibition [7]: 68%; inhibition [8]: 72%; inhibition [9]: 52%; inhibition [10]: 15%; Activity [11]: 7%; Activity [12]: 18%; Activity [13]: 18%; Activity [14]: 76%; Activity [15]: 61%; Activity [16]: 67%; Activity [17]: 5%; Activity [18]: 5%; Activity [19]: 5%; EC50 [20]: 41.7 nM
C/C=C/C=C/C=C\CC/C=C/C=C/C(=O)NCC(C)(C)O	197	184	0.9	65	31	

Reference: ChEMBL document CHEMBL3085628, “Identification of CB1/CB2 ligands from Zanthoxylum bungeanum” (J Nat Prod, 2013)
